Measured values from different studies.
Lines come from different studies, so protocols differ.
Target: Serine/threonine-protein kinase PAK 3 (PAK3, Homo sapiens, UniProt O75914)

O=C(O)c1cc(-c2ccc(C3CCNCC3)cc2)c2ccc(-c3ccc(C(F)(F)F)cc3)cc2c1 — remaining binding (cell-free assay, competition with immobilised ligand; 1 µM): 100%
COc1cc2ncnc(Nc3ccc(Oc4ccccc4)cc3C)c2cc1OC — inhibition (enzyme activity, inhibitor; 1 µM): 3%
Nc1ncnc2occ(-c3ccc(NC(=O)Nc4cc(C(F)(F)F)ccc4F)cc3)c12 — remaining signal (cell-free assay, inhibitor; 20 µM): 14%
N#CC1(c2ccccn2)CCN(Cc2cc(C(=O)N3CCCC3)c(=O)n3ccccc23)CC1 — remaining binding (cell-free assay, competition with immobilised ligand; 1 µM): 100%
O=C1NC(=O)c2cc(Nc3ccc(F)cc3)c(Nc3ccc(F)cc3)cc21 — remaining signal (cell-free assay; 0.5 µM): 99.4%
Cc1ccc(Nc2nccc(N(C)c3ccc4c(C)n(C)nc4c3)n2)cc1S(N)(=O)=O — inhibition (enzyme activity, inhibitor; 0.3 µM): 29%
N[C@H]1CCN(c2nccc(-c3cnn4ncccc34)n2)C1 — remaining binding (binding; 1 µM): 100%
CC(C)(C)c1nc2c(s1)c1nc(N)ncc1c1ccc(NS(=O)(=O)c3c(F)cccc3F)c(F)c12 — remaining activity (enzyme activity, inhibitor, radiometric; 1 µM): 87%
COc1cc(-c2cn(C3CCc4ccccc4N(CC(F)(F)F)C3=O)nn2)ccc1-n1ccc(C)n1 (stereo not drawn) — remaining binding (cell-free assay, competition with immobilised ligand; 1 µM): 100%
O=C(Nc1cnn(-c2csc(C(=O)NC3COC3)c2)c1)Nc1ccccc1Cl — remaining activity (enzyme activity, inhibitor; 5 µM): 97.4%
Cc1ccc(C(=O)NCc2ccsc2)cc1C#Cc1cn(C(C)C)c2ncnc(N)c12 — activity vs control (enzyme activity, inhibitor; 1 µM): 78%
Cc1sc(C(=O)NC2COC2)cc1-n1cc(NC(=O)Nc2c(F)cccc2Cl)cn1 — remaining activity (enzyme activity, inhibitor; 10 µM): 114%
CC(C)(O)[C@H]1CC[C@H](Nc2ccc3ncc(-c4cccc(C(F)(F)F)c4)n3n2)CC1 — remaining activity (enzyme activity, inhibitor; 1 µM): 94.2%
N#CCCc1ccc2c(c1)-c1[nH]c3ccc([N+](=O)[O-])cc3c1CC(=O)N2 — remaining signal (cell-free assay; 0.5 µM): 97.1%
CCCOc1ccc([C@H]2[C@H](C(=O)O)[C@@H](c3ccc4c(c3)OCO4)CN2CC(=O)Nc2c(CC)cccc2CC)cc1 — remaining binding (cell-free assay, competition with immobilised ligand; 1 µM): 100%
O=C1Nc2ccc(Cl)cc2C1=Cc1cc(Cl)c(O)c(Cl)c1 — remaining signal (cell-free assay; 0.5 µM): 94.3%
CNC(=O)Nc1ccc2c(c1)CC[C@@]21OC(=O)N(CC(=O)N(Cc2ccc(F)cc2)[C@@H](C)C(F)(F)F)C1=O — remaining binding (cell-free assay, competition with immobilised ligand; 1 µM): 91%
COc1ccccc1N1CCN(c2ncnc3[nH]nc(Br)c23)CC1 — inhibition (enzyme activity, inhibitor; 1 µM): -12%
